Source: ChEMBL document CHEMBL4477155, “Simplified Bryostatin Analogues Protect Cells from Chikungunya Virus-Induced Cell Death” (J Nat Prod, 2016)

What was measured:
Chikungunya virus = assay: Antiviral activity against Chikungunya virus Indian Ocean 899 infected in African green monkey BGM cells assessed as inhibition of virus-induced cytopathic effect after 5 days by MTS/PMS based […] analysis; assay type: functional, organism-based; conditions: Indian Ocean 899, BGM, 120 h
[1] = Cytotoxicity against African green monkey BGM cells assessed as reduction in cell viability after 5 days by MTS/PMS based microscopic analysis; conditions: chlorocebus aethiops
In short: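 Uninfected BGM cells (2.5 × 10^4 cells/well, adhered overnight) exposed to compound dilution series in MEM with 2% FBS at 37 °C, 5% CO2; metabolic activity read by MTS/PMS, with microscopic check of monolayer morphology. CC50 = concentration reducing overall metabolic activity by 50%, by logarithmic interpolation.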

| Structure (SMILES) | EC50 (Chikungunya virus) [µM] | CC50 at 120 h [1] [µM] |
| --- | --- | --- |
| C=C1C[C@H]2C[C@@H]3O[C@@H](CCC3(C)C)C[C@@H](O)CC(=O)O[C@@H](CO)C[C@@H]3C/C(=C\C(=O)OC)[C@H](OC(=O)CCCCCCC)[C@@](O)(O3)C(C)(C)/C=C/[C@@H](C1)O2 | 0.35 |  |
| CCC/C=C/C=C/C(=O)O[C@H]1/C(=C/C(=O)OC)C[C@H]2C[C@H]([C@@H](C)O)OC(=O)C[C@H](O)C[C@@H]3C[C@H](O)C(C)(C)[C@](O)(C[C@@H]4C/C(=C/C(=O)OC)C[C@H](/C=C/C(C)(C)[C@]1(O)O2)O4)O3 | > 96 | > 96 |
| CCC/C=C/C=C/C(=O)O[C@H]1/C(=C/C(=O)OC)C[C@H]2C[C@H]([C@@H](C)O)OC(=O)C[C@H](O)C[C@@H]3C[C@H](OC(C)=O)C(C)(C)[C@](O)(C[C@@H]4C/C(=C/C(=O)OC)C[C@H](/C=C/C(C)(C)[C@]1(O)O2)O4)O3 [BRYOSTATIN 1] | > 96 |  |
